Test results as given in ChEMBL document CHEMBL1139169, “Design, synthesis, and antiviral properties of 4'-substituted ribonucleosides as inhibitors of hepatitis C virus replication: the discovery of R1479” (Bioorg Med Chem Lett, 2007).

Columns and labels:
[1] = tested on: Hepatitis C virus; assay: Antiviral activity against HCV 1b replicon in human 2209-23 cells assessed as inhibition of viral replication at 20 uM; format: functional, Hepacivirus hominis; settings: genotype 1b
Outline: (§1)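 Huh-7 replicon cell line 2209-23. Compounds were tested at a single fixed concentration and scored as percent inhibition of replicon replication, or titrated to give the IC50, the concentration producing a 50% reduction in replicon replication.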

[2] = Cytotoxicity against human 2209-23 cells at 20 uM; format: cell-based; settings: 2209-23, 20 µM
[3] = Cytotoxicity against human 2209-23 cells; format: cell-based
[4] = tested on: Hepatitis C virus; assay: Antiviral activity against HCV 1b replicon in human 2209-23 cells; format: functional, organism-based, Hepacivirus hominis; settings: genotype 1b; outline: as §1
[5] = tested on: Hepatitis C virus; assay: Antiviral activity against HCV 1b replicon in human 2209-23 cells assessed as inhibition of viral replication at 100 uM; format: functional, Hepacivirus hominis; settings: genotype 1b
[6] = Cytostatic activity against human 2209-23 cells; format: ADME, cell-based; settings: read-out: CT50 (the source's name)
Outline: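 Replicon cells were tested for proliferation by measuring incorporation of tritiated thymidine into cellular DNA with a scintillation proximity assay (SPA). CT50 was taken as the cytostatic concentration.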

[7] = tested on: Hepatitis C virus; assay: Inhibition of HCV 1b BK NS5B570 RNA polymerase; design: species or system Hepatitis C virus subtype 1b
Outline: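 NS5B570-BK polymerase activity was read as incorporation of radiolabeled nucleoside monophosphate into acid-insoluble RNA products, with HCV cIRES RNA as template.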

[8] = Cytotoxicity against human 2209-23 cells at 100 uM; format: cell-based; settings: 2209-23, 100 µM

SMILES	inhibition at 20 µM [1]	Activity [2]	also measured
CC#C[C@]1(CO)O[C@@H](n2ccc(N)nc2=O)[C@H](O)[C@@H]1O	11%	0%	–
C=CC[C@]1(CO)O[C@@H](n2ccc(=O)[nH]c2=O)[C@H](O)[C@@H]1O	–	–	CC50 [3]: 39 µM; IC50 [4]: 22 µM
O=c1ccn([C@@H]2OC(CO)(CO)[C@@H](O)[C@H]2O)c(=O)[nH]1	1%	0%	–
C#C[C@]1(CO)O[C@@H](n2ccc(=O)[nH]c2=O)[C@H](O)[C@@H]1O	0%	0%	–
C=C[C@]1(CO)O[C@@H](n2ccc(N)nc2=O)[C@H](O)[C@@H]1O	–	0%	inhibition at 100 µM [5]: 53%
Nc1ccn([C@@H]2O[C@H](CO)[C@@H](O)[C@H]2F)c(=O)n1	–	–	CC50 [3]: > 100 µM; GI50 [6]: 0.8 µM; IC50 [4]: 0.58 µM
C#C[C@]1(CO)O[C@@H](n2ccc(N)nc2=O)[C@H](O)[C@@H]1O	3%	0%	IC50 [7]: 2.7 µM
N#C[C@]1(CO)O[C@@H](n2ccc(N)nc2=O)[C@H](O)[C@@H]1O	99%	100%	–
C[C@@]1(O)[C@H](O)[C@@H](CO)O[C@H]1n1ccc(N)nc1=O	–	–	CC50 [3]: > 33 µM; GI50 [6]: > 100 µM; IC50 [4]: 1.23 µM
Nc1ccn([C@@H]2OC(CO)(CO)[C@@H](O)[C@H]2O)c(=O)n1	13%	2%	–
C=CC[C@]1(CO)O[C@@H](n2ccc(N)nc2=O)[C@H](O)[C@@H]1O	0%	0%	–
CC#C[C@]1(CO)O[C@@H](n2ccc(=O)[nH]c2=O)[C@H](O)[C@@H]1O	–	–	inhibition at 100 µM [5]: 76%; Activity [8]: 19%
[N-]=[N+]=N[C@]1(CO)O[C@@H](n2ccc(=O)[nH]c2=O)[C@H](O)[C@@H]1O	13%	17%	IC50 [7]: 0.3 µM
CCO[C@]1(CO)O[C@@H](n2ccc(N)nc2=O)[C@H](O)[C@@H]1O	11%	0%	–
CC[C@]1(CO)O[C@@H](n2ccc(N)nc2=O)[C@H](O)[C@@H]1O	–	–	inhibition at 100 µM [5]: 20%; Activity [8]: 20%
C=C[C@]1(CO)O[C@@H](n2ccc(=O)[nH]c2=O)[C@H](O)[C@@H]1O	–	0%	inhibition at 100 µM [5]: 50%
N#C[C@]1(CO)O[C@@H](n2ccc(=O)[nH]c2=O)[C@H](O)[C@@H]1O	0%	0%	–
[N-]=[N+]=N[C@]1(CO)O[C@@H](n2ccc(N)nc2=O)[C@H](O)[C@@H]1O [4'-AZIDOCYTIDINE]	97%	13%	CC50 [3]: > 2000 µM; GI50 [6]: > 100 µM; IC50 [7]: 0.29 µM; IC50 [4]: 1.28 µM
